Source: PubChem BioAssay (several laboratories)
Arbovirus inh = blocks arbovirus infection; arbovirus infection cell-based antiviral screen; inhibition, % at 10 µM; actives 0.37% (n = 200,000); AID 1251; in the data active means inhibition above about 30%
PKD1 kinase inh = inhibitors of human PKD1 kinase. AID 797. actives 0.056% (n = 200,000). PKD1 kinase fluorescence polarization assay. inhibition, % (no concentration beside the values). Q15139; in the data active means inhibition above about 50%
TNAP act hiacc = increases human TNAP activity under high phosphate acceptor concentration; activation factor at 20 µM; 200,000 tested, under 10 active; purified TNAP, CDP-star luminescence, 1 M DEA, 30 min; stronger effect = higher value; 0 = EDTA background, 1 = DMSO-only activity;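 active means activation factor at least 2 at 20 µM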
Target sequence (P05186 whole entry, looked up): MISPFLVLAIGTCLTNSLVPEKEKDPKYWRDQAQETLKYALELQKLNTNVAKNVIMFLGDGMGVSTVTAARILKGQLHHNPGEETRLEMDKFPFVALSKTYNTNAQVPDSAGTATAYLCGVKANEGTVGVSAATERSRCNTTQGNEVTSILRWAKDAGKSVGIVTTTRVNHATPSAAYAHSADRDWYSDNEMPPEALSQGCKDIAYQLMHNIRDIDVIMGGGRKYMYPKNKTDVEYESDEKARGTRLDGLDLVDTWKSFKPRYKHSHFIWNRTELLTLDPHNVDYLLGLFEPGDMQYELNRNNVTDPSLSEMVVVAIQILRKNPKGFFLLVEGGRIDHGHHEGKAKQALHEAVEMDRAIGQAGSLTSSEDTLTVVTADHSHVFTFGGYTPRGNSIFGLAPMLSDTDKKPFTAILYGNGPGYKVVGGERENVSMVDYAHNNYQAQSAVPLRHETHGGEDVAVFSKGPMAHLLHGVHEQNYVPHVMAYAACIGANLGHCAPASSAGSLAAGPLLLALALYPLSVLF
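Test system – human TNAP · Doses – 20 µM single point · Incubation – 30 min, room temperature · Signal – luminescent substrate turnover signal · Read-out basis – activation factor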
TNAP inh hiacc = TNAP (human) inhibition, high acceptor; P05186; purified TNAP, CDP-star luminescence, 1 M DEA; inhibition, % at 20 µM; actives 0.03% (n = 200,000); AID 1135;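 active means over 50% inhibition of tissue-nonspecific alkaline phosphatase at 20 µM in the single-dose screen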;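 further: plate controls were DMSO wells for no effect and EDTA-quenched wells as full inhibition for full effect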
TNAP inh no acc = blocks human TNAP activity with no phosphate acceptor present. purified TNAP, CDP-star luminescence, 30 min. inhibition, % at 20 µM. actives 0.26% (n = 200,000). AID 1012;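 active means tissue-nonspecific alkaline phosphatase inhibition above about 50% at 20 µM in the single-dose screen, limit read from the data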;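 further: 0% = DMSO negative control and 100% = EDTA positive control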
* = called active by the depositor; . = no result given; ! = not confirmed by another sample. Hits are enriched below; roughly 0.73% of the tested compounds scored in any of these assays.

SMILES | Arbovirus inh | PKD1 kinase inh | TNAP act hiacc | TNAP inh hiacc | TNAP inh no acc
COC(=O)c1ccccc1NC(=O)c1ccc(COc2ccc(C)c(C)c2)o1 | 48* | 2 | 1 | 0 | -3
Oc1ccc(-c2nc3ccc4ccccc4c3c3c2CCC3)cc1O | -33 | 31 | 0.8 | 21 | 50*
COc1ccc(C(=O)O)cc1NC(=S)NC(=O)c1ccc(-c2ccc(Cl)cc2)o1 | 50* | -2 | 1 | 2 | 8
Oc1ccc(O)c(Cc2nc3ccccc3s2)c1 | -32 | 0 | 1 | 1 | 61*
O=C(N/N=C/c1ccco1)c1cc(-c2ccccc2)n[nH]1 | -13 | -2 | 0.8 | 22 | 93*
O=C1c2ccccc2C(O)N1c1ccc(Cl)cc1 (stereo unspecified) | 29 | 3 | 1.1 | -8 | -22
COc1ccc(-c2noc(-c3ccccc3-c3ccccc3)n2)cc1OC | 31* | 5 | 1 | 0 | -3
O=C1Nc2ccccc2N(O)N1c1cc(-c2ccc(Cl)cc2)[nH]n1 | 5 | 0 | 1 | -2 | 63*
CCCc1ccccc1OCCNC(=O)c1cc(=O)n(C)c(=O)n1C | 5 | 1 | 1 | -2 | -10
O=C1c2c(O)cc(O)cc2O[C@H](c2ccc(O)c(O)c2)[C@@H]1O | 0 | . | 0.9 | 8 | 70*
CC(C)C(O)(C#CCN1CCCCCC1)c1ccccc1 (stereo unspecified) | 5 | 3 | 1 | -2 | -6
COC(=O)c1c(N(S(C)(=O)=O)S(C)(=O)=O)sc2c1CCN(c1ncc(C(F)(F)F)cc1Cl)C2 | 48* | -8 | 1 | 2 | -9
COC(=O)c1ccccc1NC(=O)CN1CCC(n2nnc3cc(C(F)(F)F)ccc32)CC1 | 32* | 1 | 1 | 2 | 2
Cc1nc(CSc2ccc(Cl)cc2)cc(NCc2ccccc2)n1 | -12 | -3 | 1 | -4 | -22
Cc1nn(CC(=O)OCCOc2ccc(Br)cc2)c(C)c1[N+](=O)[O-] | 61* | -2 | 1 | -1 | -1
Cc1ccc2nc(SC(C)C(=O)N3CCOCC3)[nH]c2c1 (stereo unspecified) | 3 | 5 | 1 | 0 | -12
C/C(=N\NC(=O)c1ccc([N+](=O)[O-])c(C)c1)c1ccccc1Cl | -2 | -8 | 1 | -4 | -7
O=C(O)c1cccc(N/N=C/c2ccc(F)c(F)c2)c1 | 2 | 0 | 1 | -2 | -5
CC(NC(=S)Nc1ccc(S(=O)(=O)N2CCOCC2)cc1)C1CC2CCC1C2 (stereo unspecified) | -25 | 2 | 1 | 0 | -53
O=C(N/N=C/c1ccc(O)cc1)c1cc(-c2ccc3c(c2)OCO3)n[nH]1 | -1 | 5 | 1 | 1 | 91*
O=C(Nc1ccc(Cc2ccncc2)cc1)C1CCC(N2C(=O)C3CCCCC3C2=O)CC1 (stereo unspecified) | -17 | -6 | 1 | -2 | -7
CN(C)c1ccc(CNc2nc(-c3ccccc3)nn2S(C)(=O)=O)cc1 | 10 | -16 | 1 | -5 | -9
CCOC(=O)C1(CCCc2ccccc2)CCN(C2CCSCC2)CC1 | 30* | -1 | 1.1 | -6 | -6
O=C(NCc1ccc(F)cc1)c1cnn2ccccc12 | 2 | 4 | 1.1 | -5 | -9
CC(=O)N/C(=C/c1ccc2c(c1)OCO2)C(=O)NCc1ccccc1 | 2 | -2 | 1 | -1 | 67*
SMILES | Arbovirus inh | PKD1 kinase inh | TNAP act hiacc | TNAP inh hiacc | TNAP inh no acc
O=C(O)c1cccc(NC(=S)NC(=O)c2ccc(-c3ccccc3)cc2)c1 | 28 | -4 | 1 | -1 | 17
CCOC(=O)c1sc(=NC(=O)CCS(=O)(=O)c2ccccc2)n(C)c1C | 11 | 91* | 1 | -2 | -8
O=C(/C=C/c1ccnc2ccccc12)c1cccs1 | -3 | -4 | 1 | 3 | 0
CC(C)(C)C1CCc2c(sc(NC(=O)C3CC=CCC3C(=O)O)c2C#N)C1 (stereo unspecified) | 36* | -3 | 1.1 | -8 | -11
Cc1[nH]nc2c1/C(=N\O)CC(C)(C)C2 | 2 | -5 | 1.1 | -5 | 11
N#Cc1c(NC(=O)C2CC=CCC2C(=O)O)sc2c1CCCCCC2 (stereo unspecified) | 8 | -6 | 1.1 | -5 | -16
COc1ccccc1-c1nc(NC(C)=O)n[nH]1 | 3 | 2 | 1 | 0 | 93*
O=[N+]([O-])c1cccnc1N1CCC(c2cc(-c3ccc(Cl)cc3)n[nH]2)CC1 | -45 | -1 | 1 | 3 | 50*
COc1ccc(-c2[nH]ncc2CN(C)Cc2nonc2C)c(OC)c1 | 1 | -6 | 1 | -3 | 5
NC(=O)C1CCN(C(=S)NCCc2ccccc2)CC1 | 3 | -7 | 1.1 | -6 | -10
Cc1cnc(C(=O)OCC(=O)c2cc(C)n(C)c2C)cn1 | 7 | -2 | 1 | -2 | -4
COc1ccc2c(c1)c(C(=O)N/N=C/c1ccc(O)c(O)c1)c(C)n2C | -7 | 17 | 1 | 1 | 56*
COc1ccc(C(=O)NNC(=O)CN2CCC(n3nnc4cc(C(F)(F)F)ccc43)CC2)cc1 | 1 | 1 | 1 | -2 | -19
Cc1ccc(C(=O)Nc2scc(-c3ccccc3)c2C(=O)O)o1 | 62* | -5 | 1.1 | -6 | -16
CCc1ccc(NC(=O)CSc2nc3ccccc3c(=O)n2CCCN2CCC(C)CC2)cc1 | -23 | 1 | 1.1 | -8 | -38
Cc1ccc(CNC(=O)c2ccc(OCC3CCCO3)cc2)cc1 (stereo unspecified) | 0 | -13 | 1 | -3 | -8
C/C=C/c1ccc(OCCCCOc2ccccc2C(C)=O)c(OC)c1 | 36* | 3 | 1 | -2 | -15
CCCC(=O)Nc1cccc(NC(=O)c2ccc([N+](=O)[O-])cc2Cl)c1 | 45* | 5 | 1 | 1 | -5
Cc1ccc(S(=O)(=O)N2CCN(c3ccnc4cc(Cl)ccc34)CC2)cc1 | 15 | -3 | 1 | -4 | -4
Cc1cccc(NC(NC(=O)Cc2ccccc2)C(Cl)(Cl)Cl)c1 (stereo unspecified) | 14 | -8 | 1 | -3 | -8
Cc1c(CN2CCC(CO)(CC3CCCCO3)CC2)cnn1C (stereo unspecified) | -1 | -5 | 1 | 0 | -5
N[C@@H](Cc1cc(I)c(Oc2ccc(O)c(I)c2)c(I)c1)C(=O)O | 47*! | -9 | 1 | -2 | -6
CCNc1nc(SCCOc2ccc(C)cc2)nc(N(C)C)n1 | -3 | -13 | 1 | -4 | 1
Cc1ccsc1C1C=C(c2cccc(Br)c2)Nc2ncnn21 (stereo unspecified) | -1 | -11 | 1 | -3 | -11
Cc1ccc(NC(=O)c2cncc(Br)c2)c(O)c1 | 39* | 1 | 1 | 0 | -7
CCc1cc(C(=O)O)c(NC(=O)C(c2ccccc2)c2ccccc2)s1 | 35* | -8 | 1 | -4 | -14
CC(=O)Nc1sc2c(c1C#N)CCC(C)C2 (stereo unspecified) | -5 | -12 | 1 | 1 | -1
COc1ccccc1N1CCN(C(=O)CSc2nc3ncnc(N)c3[nH]2)CC1 | -3 | -10 | 1.1 | -6 | 60*
